ChEMBL document CHEMBL3425480 (J Med Chem, 2015)

Tests used:
[1] = Inhibition of PI4K3alpha (unknown origin) assessed as hydrolysis of ATP for 60 mins by ADP-Glo kinase assay; set-up: species or system Homo sapiens
How it was run: (§1)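 ADP-Glo lipid kinase assay, 5 μL. Final enzyme: PI4K IIIβ 4 ng/μL, IIIα 2 ng/μL, IIα 2 ng/μL. Substrate PI/PS 50 μM, ATP 100 μM final. Inhibitors from 10 mM DMSO stocks. Run 60 min at 25 °C, ADP by luminescence.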

[2] = target: Phosphatidylinositol 4-kinase type 2-alpha (Homo sapiens, UniProt Q9BTU6); assay: Inhibition of PI4K2alpha (unknown origin) assessed as hydrolysis of ATP for 60 mins by ADP-Glo kinase assay; how it was run: as §1
Sequence of Phosphatidylinositol 4-kinase type 2-alpha (Q9BTU6 whole entry): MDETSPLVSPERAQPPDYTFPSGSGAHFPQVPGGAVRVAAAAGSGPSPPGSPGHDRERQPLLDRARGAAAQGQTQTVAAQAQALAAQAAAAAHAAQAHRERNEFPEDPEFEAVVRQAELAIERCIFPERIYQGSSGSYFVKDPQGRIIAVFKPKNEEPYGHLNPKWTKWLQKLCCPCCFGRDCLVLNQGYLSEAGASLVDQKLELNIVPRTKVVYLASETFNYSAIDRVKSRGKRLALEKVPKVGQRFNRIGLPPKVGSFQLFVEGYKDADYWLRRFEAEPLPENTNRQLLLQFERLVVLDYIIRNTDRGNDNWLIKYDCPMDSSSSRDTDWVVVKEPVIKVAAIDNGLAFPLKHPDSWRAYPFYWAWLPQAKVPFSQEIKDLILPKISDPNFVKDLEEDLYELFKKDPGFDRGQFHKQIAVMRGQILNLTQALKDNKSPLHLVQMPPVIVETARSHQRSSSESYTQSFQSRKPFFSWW

[3] = system: Coxsackievirus B3; assay: Anticoxsackie activity in CVB3 strain Nancy infected in human HeLa cells assessed as inhibition of virus-induced cytopathic effect after 4 hrs by XTT assay; assay type: functional, cell-based; details: Enterovirus B, 3 days, in the assay text read “after 3 days” for “after 4 hrs”
How it was run: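 HeLa cells seeded a day ahead (30000/well) in DMEM with L-glutamine, 2% FBS, penicillin/streptomycin. 3-fold serial compound dilutions in triplicate, 1 h preincubation, then CVB3 added at MOI 0.005 IU/cell. Incubated 3 days at 37 °C, 5% CO2. Viability by XTT over 4 h, absorbance of formazan read. EC50 by nonlinear regression of % viability vs log10 concentration.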

[4] = system: Human rhinovirus sp.; assay: Antirhinovirus activity in HRVM infected in H1-HeLa cells assessed as inhibition of virus-induced cytopathic effect after 3 days by Cell-Titer Glo viability assay; assay type: functional, organism-based; details: 72 h
How it was run: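 H1-HeLa cells in RPMI with 10% heat-inactivated FBS and antibiotics, premixed in batch with HRV1A, HRV14 and HRV16, each at 4× TCID90. Replicate 3-fold serial dilutions in DMSO transferred acoustically (384-well). Incubated three days at 33 °C. Cytopathic effect read as viability by CellTiter-Glo.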

[5] = system: Hepatitis C virus; assay: Antiviral activity in HCV 1b infected in HUH 7-lunet cells after 3 days by Dual-Glo luciferase assay; assay type: functional, cell-based, Hepacivirus hominis; details: genotype 1b, Huh-7, 72 h
How it was run: (§2)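 Multiplex replicon assay in HUH 7-lunet cells carrying a genotype 1b replicon (I389luc-ubi-neo/NS3-3′/ET) or a 2a JFH-1 replicon (2aLucNeo-25). Cells kept in DMEM with GlutaMAX, 10% non-heat-inactivated FBS, 1 mg/mL G-418 and nonessential amino acids. 1600 cells/well (384-well) given serial dilutions. After three days, Renilla luciferase read by Dual-Glo.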

[6] = system: Hepatitis C virus; assay: Antiviral activity in HCV 2a JFH1 infected in HUH 7-lunet cells after 3 days by Dual-Glo luciferase assay; assay type: functional, cell-based, Hepacivirus hominis; details: subtype 2a JFH1, Huh-7, 72 h; how it was run: as §2
[7] = Cytotoxicity against human HeLa cells; assay type: cell-based
[8] = Inhibition of PI4K3beta (unknown origin) assessed as hydrolysis of ATP for 60 mins by ADP-Glo kinase assay; set-up: species or system Homo sapiens; how it was run: as §1
[9] = system: Coxsackievirus B3; assay: Anticoxsackie activity in CVB3 strain Nancy infected in human HeLa cells assessed as inhibition of virus-induced cytopathic effect after 3 days by XTT assay; details: Enterovirus B

| SMILES | IC50 [1] [nM] | IC50 [2] [nM] | EC50 [3] [nM] | EC50 [4] [nM] | EC50 [5] [nM] | EC50 [6] [nM] | CC50 [7] [nM] | IC50 [8] [nM] | EC50 [9] [nM] |
| --- | --- | --- | --- | --- | --- | --- | --- | --- | --- |
| COc1ccc(-c2c(C)nc3c(NCCNC(C)=O)cc(Cl)nn23)cc1OC | 82700 | > 100000 | 750 | 1090 | 290 | 31800 | > 50000 | – | – |
| COc1ccc(-c2c(C)nn3c(NCCOC(C)=O)cc(C)nc23)cc1OC | 29500 | > 100000 | 860 | 1380 | 960 | > 44000 | > 50000 | 67 | – |
| COc1ccc(-c2c(C)nn3c(NCCNC(=O)C(C)C)cc(C)nc23)cc1OC | 62100 | > 100000 | 11000 | 1620 | 1210 | > 44000 | > 50000 | 120 | – |
| C[C@@]1(O)[C@H](O)[C@@H](CO)O[C@H]1n1ccc2c(N)ncnc21 [BETA-2'-C-METHYL-7-DEAZA-ADENOSINE] | – | – | – | 5100 | 210 | 210 | > 50000 | – | – |
| COc1ccc(-c2c(C)nc3c(N)cc(Cl)nn23)cc1OC | > 100000 | > 100000 | 23 | 890 | 210 | 26500 | 1750 | 83 | – |
| COc1ccc(-c2c(C)nn3c(NCCN4CCOCC4)cc(C)nc23)cc1OC | – | – | 3380 | 2500 | 1030 | > 44000 | – | – | – |
| COc1ccc(-c2c(C)nc3c(NCCNC(C)=O)ccnn23)cc1OC | 33700 | > 100000 | 280 | 2900 | 360 | 27900 | > 50000 | 92 | – |
| COc1ccc(-c2c(C)nn3c(NCCNS(C)(=O)=O)cc(C)nc23)cc1OC | 29300 | > 100000 | – | 3000 | 910 | 42500 | > 50000 | 120 | 1430 |
| CC(=O)NCCNc1cc(Cl)nn2c(-c3ccc(F)c(C=O)c3)c(C)nc12 | > 100000 | > 100000 | > 50000 | 24300 | 5300 | 13600 | > 50000 | 89 | – |
| COc1ccc(-c2c(C)nn3c(NCCNC(C)=O)cc(C)nc23)cc1OC | 59400 | > 100000 | 1230 | 2900 | 1030 | > 44000 | > 50000 | 70 | – |
| COc1ccc(-c2c(C)nc3c(NCCN4CCOCC4)ccnn23)cc1OC | 27500 | > 100000 | 500 | 880 | 370 | 17900 | > 50000 | 93 | – |
